System: MS2 coat protein
Test: apparent Kd, MS2 coat protein; higher = weaker binding; RNA-MaP array
Method in brief: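 Incubations were done at room temperature with fluorescently labeled MS2 coat protein at 1.5 nM to 3 μM and designed RNAs transcribed on an Illumina sequencing chip from sequenced DNA templates, with or without input ligand. Apparent Kd is the median of binding curves fitted for each cluster. Designs with fewer than 10 measured clusters were excluded.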

[1] = designed as: OFF switch for flavin mononucleotide, no ligand
[2] = ligand present: flavin mononucleotide, designed as: OFF switch for flavin mononucleotide
[3] = designed as: ON switch for flavin mononucleotide, no ligand
[4] = ligand present: flavin mononucleotide, designed as: ON switch for flavin mononucleotide
[5] = designed as: OFF switch for theophylline, no ligand
[6] = ligand present: theophylline, designed as: OFF switch for theophylline
[7] = designed as: ON switch for tryptophan, no ligand
[8] = ligand present: tryptophan, designed as: ON switch for tryptophan
[9] = designed as: ON switch for theophylline, no ligand
[10] = ligand present: theophylline, designed as: ON switch for theophylline

| Sequence | apparent Kd [1] | apparent Kd [2] | other results |
| --- | --- | --- | --- |
| AUUUCAAACAUGAGGAUCACCCAUGUCAAGUUUGAGCAACUAAGAAGGUCAGAUCCAUAAGCACUGAAGGAUAUUAAGAGGUAC | 31.8 nM | 22 nM | – |
| CAACAGGAGCAGAAGGUCCAACUCAUAAAUACGGAAGGAUAUGCGUGACCAACUAAAGAAACAUGAGGAUCACCCAUGUAAGCG | – | – | apparent Kd [3]: 10.7 nM; apparent Kd [4]: 7.53 nM |
| CAACCACACAUAAGGCAAGGACAUGAGGAUCACCCAUGUGGUAGAAGGCAUCCUAAUGCGGACGAUGAGGAUAUACGACGUGCA | 75.5 nM | 50 nM | – |
| CAACUAAAGGAGAAGGCUAACAUGAGGAUCACCCAUGUCCGCGUGUCCGCUUAUAAUGCGCGCAUAGAGGAUAUCCCAAGUUUA | – | – | apparent Kd [3]: 21.4 nM; apparent Kd [4]: 13.6 nM |
| CAAGUCGGCAAGGAUAUGAAACGUAUUACAGAUUCAGAAGGUGCUACAUGAGGAUCACCCAUGUGGUCAAUACC | 6.76 nM | 13.1 nM | – |
| CACCCGUCGACUUAGGAUAUACUGUUGUGAACAUGAGGAUCACCCAUGUAUUAAGCUAGAACGAAGUAGAAGGAAGUUUUCCUUGC | – | – | apparent Kd [3]: 15.6 nM; apparent Kd [4]: 13.1 nM |
| CAGGGAAGAUGAGGAUAUCAUAGGAGGAUAUGUCGACACAUGAGGAUCACCCAUGUCGCUUACGUUGAGAAGGCAUUGACGUGU | 13.2 nM | 11.3 nM | – |
| CAGUAAGUAGGAUAUGUAUCAAGCUACAUGAGGAUCACCCAUGUGAACCCUAACAGCUGAACAGAAGGACUGUGUG | 156 nM | 198 nM | – |
| CAUACGCCGCAGAAGGAAGGACAGACAUGAGGAUCACCCAUGUACACCGGUUUAUUGGGUGCACCUUAGGAUAUGCAAAAGAAC | – | – | apparent Kd [3]: 268 nM; apparent Kd [4]: 132 nM |
| CAUUACCAUGUUAGGAUAUCCUGCGGAAUUGCCCUGGAGAAGGAACAUGAGGAUCACCCAUGUGCACAAACAAC | 17.6 nM | 26.1 nM | – |
| CCACUACAUGAGGAUCACCCAUGUCAGGAUAUCAACCACGCCUCUCCUUGGACGUAGAUGAGAAGGGACGUGGG | 16.7 nM | 28.2 nM | – |
| CCCUCGUUAUAGAAGGUCACAUUAAAUAAACAUGAAGGAUAUAUACCCAUUACACAUGAGGAUCACCCAUGUUAGGGCUGGCAU | 14.2 nM | 13.6 nM | – |
| CCGACACAGAAGAAGGCUUUUGGUCUUAGCAGAAGAGGAUAUUCCUGUGUUCCGCGUACAUGAGGAUCACCCAUGUGUGAGCAC | 6.59 nM | 7.46 nM | – |
| CCGCGACCUGAGAAGGGCUGCCAAGGGAGACACAUGAGGAUCACCCAUGUCGGGUGGUCCUGCUAGCAGGAUAUCAUCGCAGGA | 173 nM | 225 nM | – |
| CGAACAUGAGGAUCACCCAUGUGUUUCCUUGGUAGACGACAUAGAAGGGCCGUAAAUUACAGCGGGCAGGAUAUAUGACUUAAG | 164 nM | 137 nM | – |
| CGAAUAUAGGCUACGUGUCAUUGAGGCGAUACCAGAUUAUGCCAGAUCCCUUGGCAGCGCCAAACAUGAGGAUCACCCAUGUUCA | – | – | apparent Kd [5]: 22.1 nM; apparent Kd [6]: 29.3 nM |
| CGAGCAAGAGGAUAUACGAAGACGGUAUGAGUCAACCUCAAACAUGAGGAUCACCCAUGUAGAAGGCUUCUCAU | 7.46 nM | 9.74 nM | – |
| CGCAAGAUCUUAGGAUAUCUGUGAGCCAAGACUAGAGAAGGAAGGAGGCUGUGCAACAUGAGGAUCACCCAUGUAUCCCGUGCA | 39.7 nM | 35.4 nM | – |
| CGCCGUGAUUAGAAGGGUGGUGGGAAUCUUAUCACAGGAUAUAAAUAGGGCCGCUACAUGAGGAUCACCCAUGUCCUCCGGUCA | 200 nM | 165 nM | – |
| CGGCGGGACUCACAUGAGGAUCACCCAUGUUUAAAGGGUCAAAAGGAUAUGAAAACAGCAAGUAAUCAGAAGGUUUACCUAGUG | 14.5 nM | 15.8 nM | – |
| CGGUCCACUGAGAAGGCUCACUCCAUGCCGAGGAGAGGAUAUCAAACCUAUAUUGCACGCAGCGAACAUGAGGAUCACCCAUGU | – | – | apparent Kd [3]: 11 nM; apparent Kd [4]: 8.73 nM |
| CGUGAUACUGGUAUACUCUGAAGAUCAAUUCGAGGACCGGUACGGCCGCCACUCGUUAGUAGACAUGAGGAUCACCCAUGUUAGU | – | – | apparent Kd (designed as: OFF switch for tryptophan, no ligand): 20 nM; apparent Kd (ligand present: tryptophan, designed as: OFF switch for tryptophan): 22.5 nM |
| CGUUGACAUGAGGAUCACCCAUGUUCCCUAGCCACAGGAUAUCGACGCGUGCUCGCUAGACGAGAAGGGUGGUAAA | – | – | apparent Kd [3]: 30.4 nM; apparent Kd [4]: 11.7 nM |
| CUCCUACAUGAGGAUCACCCAUGUGAGGAUAUCUCCCAGUGGGAAUAGUUUCCAUGGAAGAGAAGGCACAGUGA | 24.4 nM | 30.9 nM | – |
| CUGACGAGCUUUUUGUCAGGUUGUGUAGAUACCAGUUCUCUGGUGAACCCUUGGCAGCUAACAACAUGAGGAUCACCCAUGUGAU | – | – | apparent Kd [5]: 83.7 nM; apparent Kd [6]: 326 nM |
| CUGCGCUCGAAGAAGGGCUGCCACAUGAGGAUCACCCAUGUCACUGACACCGAAGUUAGAAAGUAGCAGGAUAUUCAGGGUCCU | – | – | apparent Kd [3]: 49.2 nM; apparent Kd [4]: 32.4 nM |
| CUUAAGUGAGGAUAUCGUGGGACUACAUUAAUGAGAAUCAGCGAGAAGGCACAUGAGGAUCACCCAUGUGGUAA | 18.6 nM | 76.2 nM | – |

| Sequence | apparent Kd [1] | apparent Kd [2] | other results |
| --- | --- | --- | --- |
| CUUCUGAAAGCAAUGGGAUCUGUUAUUGAUACCAGCAUCUGAUUUUGCCCUUGGCAGCAAGAAACAUGAGGAUCACCCAUGUGGC | – | – | apparent Kd [5]: 19.5 nM; apparent Kd [6]: 61.2 nM |
| GAAACAUUCCCGAGUUUCUACAUGAGGAUCACCCAUGUCCCAUAGGAUAUCUCUACCAGCCGCCGAGAGAAGGAUGUAGUCACU | – | – | apparent Kd [3]: 185 nM; apparent Kd [4]: 148 nM |
| GAACAUGAGGAUCACCCAUGUGCUAUUGGGAAUCGCGCUACAUAGGAUAUAGAGGCGACUGUACUCUAGAAGGAUGCUAGUUUC | 38.3 nM | 37.8 nM | – |
| GAACCGUUUGAGAAGGUACACAUUCAGGUCGGUACUGGACAUGAGGAUCACCCAUGUGCCGGUGGUAAGGAUAUCAGAUGAGCU | 10.5 nM | 10.4 nM | – |
| GAAGACAUGAGGAUCACCCAUGUUACACACCGAGGACCGGUACGGCCGCCACUCGUAGGCCCUCGGCUCACCUGAGAUCCGCAUC | – | – | apparent Kd [7]: 23.8 nM; apparent Kd [8]: 22.6 nM |
| GACGAGGAACCAAAGGAUAUACACAUAAACACAUGAGGAUCACCCAUGUAUUAGAGGAUAAACAUGUAGAAGGUUGAUACGGCGUG | – | – | apparent Kd [3]: 48.7 nM; apparent Kd [4]: 36.9 nM |
| GACGAGUAGACGGCCGCCACUAUGCUGCGCAGCCCUAGAAACGCACAUGAGGAUCACCCAUGUCUUAGGACCGGGUCGAACUUAA | – | – | apparent Kd [7]: 78.5 nM; apparent Kd [8]: 65.7 nM |
| GACUACCAGUAAGGAUAUGCUCUUAUAAAAGGAGCAGAAGGUACCUGUGACGCCUACGGGCGACAUGAGGAUCACCCAUGUUCU | – | – | apparent Kd [3]: 692 nM; apparent Kd [4]: 386 nM |
| GAGUACUGGUUAGGGAGAAAUACAUGAGGAUCACCCAUGUCCAGAAGGAUUCAGUAAGUGCCGGAAUAGGAUAUGGAACUAAAA | – | – | apparent Kd [3]: 246 nM; apparent Kd [4]: 105 nM |
| GAUCGUUGGGAGGAUAUCCGCAAGUCCAGGGAGGGAGAAGGCCCAACAUGAGGAUCACCCAUGUAGAAGCGCAU | 51 nM | 77.6 nM | – |
| GAUCUGUGAGGAUAUUGUUAGAGCAUUCAACCAUCGAAUGCCAAGAAGGCACAUGAGGAUCACCCAUGUAGACA | 7.9 nM | 10.4 nM | – |
| GAUGGCCUAGGAUAUACGCGUUGGUUGGCUCGUCACGAUACACAUGAGGAUCACCCAUGUAGAAGGAGGAGAGU | 10.5 nM | 11.7 nM | – |
| GCAAAAUACAUGAGGAUCACCCAUGUUAAGUGGGCCUGAACAAGAAGGCAGCAAAUUUUAUUUUCUGAGGAUAUUGGCAUAUAU | 30.2 nM | 36.8 nM | – |
| GCAAUACAUGAGGAUCACCCAUGUUUUAGAUACGAAGGAUAUGUGUAAGCGUACUAAUGUACAGAAGGUCGGAUUU | – | – | apparent Kd [3]: 13.1 nM; apparent Kd [4]: 9.26 nM |
| GCACAACAUGAGGAUCACCCAUGUCGAGAUACCAGAACAUAUAUAUUCCCUUGGCAGCUCACACCUUUAAUGUAAAAUUCUUUGG | – | – | apparent Kd [9]: 12.7 nM; apparent Kd [10]: 14.5 nM |
| GCAUUAGGGUAAGGAUAUUGAAUUAAACAUGGCAAAGUAAUUUUUGACAUGAGGAUCACCCAUGUCAAGAAGGUACUCAUUCAU | 6.08 nM | 5.74 nM | – |
| GCCAGCAGUACAUGAGGAUCACCCAUGUCCCUUGUACUUUUAUAGGAUAUACGAGUGGCUACCAUGUAGAAGGAUAGAAUUGUC | 932 nM | 606 nM | – |
| GCCCGUUAUUAGAAGGGUAUUCGGAUAUGCAUUCCUUACAUGAGGAUCACCCAUGUACCGCGAGUACAGGAUAUAAAACCGCCA | 75.2 nM | 69.7 nM | – |
| GCCUAUAUUGUCAGGAUAUGCAUAAAGGAAAAGAAGCAGAAGGGACAUGAGGAUCACCCAUGUUACAGCCAAUA | 6.84 nM | 12.6 nM | – |
| GCCUGACCCAUAGGAUAUCGCGUAGCUGCCGGCUACGACACAUGAGGAUCACCCAUGUAUCAAAUCGAGAAGGAUGAUCUGCAA | – | – | apparent Kd [3]: 272 nM; apparent Kd [4]: 168 nM |
| GCGGAACAUGAGGAUCACCCAUGUCAGGAUAUACGCACGGAGUAGGAGGAGGCCUAUGGUAGAAGGGACAGUGA | 10.8 nM | 10.2 nM | – |
| GCGGGACAUGAGGAUCACCCAUGUGAGGAUAUGUGCAGUGGCAGGGACAGUUAAAAGUACAGAAGGCACAGCCC | 19.7 nM | 17.6 nM | – |
| GCUAUAUCGUAGCUAACAUGAGGAUCACCCAUGUGAAGGAAGAGAAGGUGCAUCUAACAGACCCGCAAGGAUAUCUAGAUAAAG | – | – | apparent Kd [3]: 18.8 nM; apparent Kd [4]: 16.1 nM |
| GCUAUGAACGUAGGAUAUGAAGCCUGGCUUGGUUCAGAAGGACGUGAGUAAGUGAGGUCCUGACAUGAGGAUCACCCAUGUACA | 23.9 nM | 31.7 nM | – |
| GCUCUGUCAGGAUAUAGGACGGCAACAGGCAAACUAAGCAACUAGAAGGGACAUGAGGAUCACCCAUGUAGCGC | 9.33 nM | 9.2 nM | – |
| GGAAAAUAUAGGGAUACCAGAUAUGGCGUUGACAUGAGGAUCACCCAUGUCUUAGCAGUGAUCCCUUGGCAGCCCACACCAUCCG | – | – | apparent Kd [9]: 71.6 nM; apparent Kd [10]: 34 nM |
| GGAAUGUCGUAGGAUAUAUGAUCUGUAAGGUAGAUAGAAGGACGAACAUGAGGAUCACCCAUGUGGAGGAUGUU | 15.5 nM | 27.5 nM | – |
